Laboratory results taken from ChEMBL document CHEMBL5058577, “EUbOPEN Chemogenomics Library 2 (Multiplex)” (2022).

Test system: U2OS
Experiment: Multiplex assay against U2OS
Assay type: toxicity, cell-based
Conditions: human
Summary of the method: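 Live cells were stained at seeding with Hoechst33342, BioTracker Green Microtubule Cytoskeleton Dye, MitoTracker Red and Annexin V Alexa Fluor 680, then imaged on a CQ1 microscope at 37°C and 5% CO2 after compound addition. CellPathfinder machine-learning gating split cells into Hoechst high-intensity objects or normal cells. Normal cells were split into healthy, pyknosed or fragmented nuclei, and pyknosed cells into mitotic or apoptotic. Tubulin, mitochondrial-mass and membrane-permeability phenotypes are per cents of healthy-nucleus cells.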

[1] = 12 h, 1 µM, compound concentration 1 uM, replicate 1
[2] = 12 h, 1 µM, compound concentration 1 uM, replicate 2
[3] = 12 h, 10 µM, compound concentration 10 uM, replicate 1
[4] = 12 h, 10 µM, compound concentration 10 uM, replicate 2
[5] = 24 h, 1 µM, compound concentration 1 uM, replicate 1
[6] = 24 h, 1 µM, compound concentration 1 uM, replicate 2
[7] = 24 h, 10 µM, compound concentration 10 uM, replicate 1
[8] = 24 h, 10 µM, compound concentration 10 uM, replicate 2
[9] = 48 h, 1 µM, compound concentration 1 uM, replicate 1
[10] = 48 h, 1 µM, compound concentration 1 uM, replicate 2
[11] = 48 h, 10 µM, compound concentration 10 uM, replicate 1
[12] = 48 h, 10 µM, compound concentration 10 uM, replicate 2

With `CCCCC[C@H](O)/C=C/[C@H]1[C@H](O)CC(=O)[C@@H]1CCCCCCC(=O)O` [ALPROSTADIL] the “Population Apoptotic (%)” value [1] was 100%, the “Population Fragmented Nuclei (%)” value [1] was 31% and the “Population Healthy Nuclei (%)” value [1] was 62%. The “Population Hoechst High Intensity Objects (%)” value [1] was 1%, the “Population Membrane Permeable-Phenotype (%)” value [1] was 4% and the “Population Mitochondria Different-Phenotype (%)” value [1] was 2%. For the same molecule, the “Population Mitotic Cells (%)” value [1] was 0%, the “Population Normal (%)” value [1] was 98% and the “Population Pyknosed Nuclei (%)” value [1] was 6%. For the same molecule, the “Population Tubulin-Different-Phenotype (%)” value [1] was 2%, the “Total Cell Count” value [1] was 219 and the “Population Apoptotic (%)” value [2] was 77%. The “Population Fragmented Nuclei (%)” value [2] was 11%, the “Population Healthy Nuclei (%)” value [2] was 81% and the “Population Hoechst High Intensity Objects (%)” value [2] was 0%. The “Population Membrane Permeable-Phenotype (%)” value [2] was 9%, the “Population Mitochondria Different-Phenotype (%)” value [2] was 5% and the “Population Mitotic Cells (%)” value [2] was 22%. For the same molecule, the “Population Normal (%)” value [2] was 100%, the “Population Tubulin-Different-Phenotype (%)” value [2] was 6% and the “Total Cell Count” value [2] was 132. The “Population Apoptotic (%)” value [3] was 71%, the “Population Fragmented Nuclei (%)” value [3] was 23% and the “Population Healthy Nuclei (%)” value [3] was 69%. The “Population Hoechst High Intensity Objects (%)” value [3] was 1%, the “Population Membrane Permeable-Phenotype (%)” value [3] was 1% and the “Population Mitochondria Different-Phenotype (%)” value [3] was 0%. The “Population Mitotic Cells (%)” value [3] was 28%, the “Population Normal (%)” value [3] was 98% and the “Population Pyknosed Nuclei (%)” value [3] was 6%. The “Population Tubulin-Different-Phenotype (%)” value [3] was 0%, the “Total Cell Count” value [3] was 222 and the “Population Apoptotic (%)” value [4] was 77%. For the same molecule, the “Population Fragmented Nuclei (%)” value [4] was 15%, the “Population Healthy Nuclei (%)” value [4] was 75% and the “Population Hoechst High Intensity Objects (%)” value [4] was 2%. For the same molecule, the “Population Membrane Permeable-Phenotype (%)” value [4] was 5%, the “Population Mitochondria Different-Phenotype (%)” value [4] was 3% and the “Population Mitotic Cells (%)” value [4] was 22%. The “Population Normal (%)” value [4] was 97%, the “Population Pyknosed Nuclei (%)” value [4] was 8% and the “Population Tubulin-Different-Phenotype (%)” value [4] was 5%. The “Total Cell Count” value [4] was 104, the “Population Apoptotic (%)” value [5] was 91% and the “Population Fragmented Nuclei (%)” value [5] was 25%. For the same molecule, the “Population Healthy Nuclei (%)” value [5] was 65%, the “Population Hoechst High Intensity Objects (%)” value [5] was 1% and the “Population Membrane Permeable-Phenotype (%)” value [5] was 5%. The “Population Mitochondria Different-Phenotype (%)” value [5] was 2%, the “Population Mitotic Cells (%)” value [5] was 8% and the “Population Normal (%)” value [5] was 98%. For the same molecule, the “Population Pyknosed Nuclei (%)” value [5] was 9%, the “Population Tubulin-Different-Phenotype (%)” value [5] was 3% and the “Total Cell Count” value [5] was 263. For the same molecule, the “Population Apoptotic (%)” value [6] was 87%, the “Population Fragmented Nuclei (%)” value [6] was 14% and the “Population Healthy Nuclei (%)” value [6] was 75%. The “Population Hoechst High Intensity Objects (%)” value [6] was 0%, the “Population Membrane Permeable-Phenotype (%)” value [6] was 8% and the “Population Mitochondria Different-Phenotype (%)” value [6] was 4%. The “Population Mitotic Cells (%)” value [6] was 12%, the “Population Normal (%)” value [6] was 99% and the “Total Cell Count” value [6] was 166. For the same molecule, the “Population Apoptotic (%)” value [7] was 94%, the “Population Fragmented Nuclei (%)” value [7] was 19% and the “Population Healthy Nuclei (%)” value [7] was 74%. The “Population Hoechst High Intensity Objects (%)” value [7] was 1%, the “Population Membrane Permeable-Phenotype (%)” value [7] was 5% and the “Population Mitochondria Different-Phenotype (%)” value [7] was 0%. For the same molecule, the “Population Mitotic Cells (%)” value [7] was 5%, the “Population Normal (%)” value [7] was 98% and the “Population Pyknosed Nuclei (%)” value [7] was 6%. The “Population Tubulin-Different-Phenotype (%)” value [7] was 3%, the “Total Cell Count” value [7] was 271 and the “Population Apoptotic (%)” value [8] was 100%. The “Population Fragmented Nuclei (%)” value [8] was 12%, the “Population Healthy Nuclei (%)” value [8] was 76% and the “Population Hoechst High Intensity Objects (%)” value [8] was 0%. The “Population Membrane Permeable-Phenotype (%)” value [8] was 4%, the “Population Mitochondria Different-Phenotype (%)” value [8] was 2% and the “Population Mitotic Cells (%)” value [8] was 0%. For the same molecule, the “Population Normal (%)” value [8] was 99%, the “Population Pyknosed Nuclei (%)” value [8] was 10% and the “Population Tubulin-Different-Phenotype (%)” value [8] was 1%. The “Total Cell Count” value [8] was 131, the “Population Apoptotic (%)” value [9] was 87% and the “Population Fragmented Nuclei (%)” value [9] was 22%. The “Population Healthy Nuclei (%)” value [9] was 68%, the “Population Hoechst High Intensity Objects (%)” value [9] was 2% and the “Population Membrane Permeable-Phenotype (%)” value [9] was 4%. The “Population Mitochondria Different-Phenotype (%)” value [9] was 2%, the “Population Mitotic Cells (%)” value [9] was 12% and the “Population Normal (%)” value [9] was 97%. For the same molecule, the “Population Pyknosed Nuclei (%)” value [9] was 9%, the “Population Tubulin-Different-Phenotype (%)” value [9] was 2% and the “Total Cell Count” value [9] was 367. The “Population Apoptotic (%)” value [10] was 95%, the “Population Fragmented Nuclei (%)” value [10] was 18% and the “Population Healthy Nuclei (%)” value [10] was 71%. The “Population Hoechst High Intensity Objects (%)” value [10] was 3%, the “Population Membrane Permeable-Phenotype (%)” value [10] was 6% and the “Population Mitochondria Different-Phenotype (%)” value [10] was 5%. For the same molecule, the “Population Mitotic Cells (%)” value [10] was 4%, the “Population Normal (%)” value [10] was 96% and the “Population Tubulin-Different-Phenotype (%)” value [10] was 6%. For the same molecule, the “Total Cell Count” value [10] was 236, the “Population Apoptotic (%)” value [11] was 88% and the “Population Fragmented Nuclei (%)” value [11] was 13%. For the same molecule, the “Population Healthy Nuclei (%)” value [11] was 76%, the “Population Hoechst High Intensity Objects (%)” value [11] was 0% and the “Population Membrane Permeable-Phenotype (%)” value [11] was 4%. For the same molecule, the “Population Mitochondria Different-Phenotype (%)” value [11] was 0%, the “Population Mitotic Cells (%)” value [11] was 11% and the “Population Normal (%)” value [11] was 99%. The “Population Pyknosed Nuclei (%)” value [11] was 10%, the “Population Tubulin-Different-Phenotype (%)” value [11] was 3% and the “Total Cell Count” value [11] was 362. For the same molecule, the “Population Apoptotic (%)” value [12] was 100%, the “Population Fragmented Nuclei (%)” value [12] was 11% and the “Population Healthy Nuclei (%)” value [12] was 77%. The “Population Hoechst High Intensity Objects (%)” value [12] was 2%, the “Population Membrane Permeable-Phenotype (%)” value [12] was 6% and the “Population Mitochondria Different-Phenotype (%)” value [12] was 1%. The “Population Mitotic Cells (%)” value [12] was 0%, the “Population Normal (%)” value [12] was 97% and the “Population Tubulin-Different-Phenotype (%)” value [12] was 4%. For the same molecule, the “Total Cell Count” value [12] was 165.
